Test results from ChEMBL document CHEMBL4002615, “Investigation of piperazine benzamides as human β3 adrenergic receptor agonists for the treatment of overactive bladder” (Bioorg Med Chem Lett, 2017).

Assays:
[1] = target: T1, Beta-3 adrenergic receptor (Homo sapiens, UniProt P13945); assay: Agonist activity at human beta3 adrenergic receptor relative to R-(-)-isoproterenol
Target sequence in this assay (P13945 whole entry, looked up): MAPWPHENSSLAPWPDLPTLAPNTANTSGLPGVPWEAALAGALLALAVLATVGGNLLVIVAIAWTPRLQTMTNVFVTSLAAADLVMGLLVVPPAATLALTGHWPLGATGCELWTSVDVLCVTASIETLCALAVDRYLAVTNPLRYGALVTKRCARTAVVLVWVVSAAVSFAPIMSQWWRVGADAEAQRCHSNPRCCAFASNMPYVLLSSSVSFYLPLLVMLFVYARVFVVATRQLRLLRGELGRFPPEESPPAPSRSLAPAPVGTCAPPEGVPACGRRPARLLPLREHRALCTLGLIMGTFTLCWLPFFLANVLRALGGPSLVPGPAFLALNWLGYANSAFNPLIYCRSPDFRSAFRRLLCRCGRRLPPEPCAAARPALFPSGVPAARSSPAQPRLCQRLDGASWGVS

[2] = target: Beta-1 adrenergic receptor (Homo sapiens, UniProt P08588); assay: Activity at human beta1 adrenergic receptor
[3] = target: Beta-2 adrenergic receptor (Homo sapiens, UniProt P07550); assay: Activity at human beta2 adrenergic receptor
[4] = target: Sodium channel protein type 5 subunit alpha (Homo sapiens, UniProt Q14524); assay: Inhibition of human Nav1.5 by electrophysiology method
[5] = target: Sodium-dependent serotonin transporter (Homo sapiens, UniProt P31645); assay: Inhibition of SERT (unknown origin)
[6] = Induction of phospholipidosis in human HepG2 cells; assay type: cell-based; details: read-out: A50
[7] = target: Sodium-dependent noradrenaline transporter (Homo sapiens, UniProt P23975); assay: Inhibition of NET (unknown origin) expressed in HEK293 cells assessed as reduction in norepinephrine reuptake; assay type: cell-based
[8] = Volume of distribution in rat at 1 mg/kg, iv or 2 mg/kg, po; assay type: ADME, organism-based; details: in vivo
[9] = Plasma clearance in rat at 1 mg/kg, iv or 2 mg/kg, po; assay type: ADME, organism-based
Rattus norvegicus [10] = assay: Unbound clearance in rat at 1 mg/kg, iv or 2 mg/kg, po; assay type: ADME, organism-based; details: in vivo
[11] = Half life in rat at 1 mg/kg, iv or 2 mg/kg, po; assay type: ADME, organism-based; details: in vivo
Rattus norvegicus [12] = assay: Total dose normalized AUC in rat 2 mg/kg, po; assay type: ADME, organism-based; details: in vivo
Rattus norvegicus [13] = assay: Unbound dose normalized AUC in rat 2 mg/kg, po; assay type: ADME, organism-based; details: in vivo
[14] = Oral bioavailability in rat 2 mg/kg; assay type: ADME, organism-based; details: in vivo
[15] = Unbound fraction in rat at 1 mg/kg, iv or 2 mg/kg, po; assay type: ADME, organism-based; details: in vivo
[16] = Plasma clearance in dog at 0.5 mg/kg, iv or 2 mg/kg, po; assay type: ADME, organism-based, Canis lupus familiaris
[17] = Plasma clearance in rhesus monkey at 0.5 mg/kg, iv or 2 mg/kg, po; assay type: ADME, organism-based, Macaca mulatta
Canis familiaris [18] = assay: Unbound clearance in dog at 0.5 mg/kg, iv or 2 mg/kg, po; assay type: ADME, organism-based, Canis lupus familiaris; details: in vivo
Rhesus monkey [19] = assay: Unbound clearance in rhesus monkey at 0.5 mg/kg, iv or 2 mg/kg, po; assay type: ADME, organism-based, Macaca mulatta; details: in vivo
[20] = Volume of distribution in dog at 0.5 mg/kg, iv or 2 mg/kg, po; assay type: ADME, organism-based, Canis lupus familiaris; details: in vivo
[21] = Volume of distribution in rhesus monkey at 0.5 mg/kg, iv or 2 mg/kg, po; assay type: ADME, organism-based, Macaca mulatta; details: in vivo
[22] = Half life in dog at 0.5 mg/kg, iv or 2 mg/kg, po; assay type: ADME, organism-based, Canis lupus familiaris; details: in vivo
[23] = Half life in rhesus monkey at 0.5 mg/kg, iv or 2 mg/kg, po; assay type: ADME, organism-based, Macaca mulatta; details: in vivo
Canis familiaris [24] = assay: Total dose normalized AUC in dog at 2 mg/kg, po; assay type: ADME, organism-based, Canis lupus familiaris; details: in vivo
Rhesus monkey [25] = assay: Total dose normalized AUC in rhesus monkey at 2 mg/kg, po; assay type: ADME, organism-based, Macaca mulatta; details: in vivo
Canis familiaris [26] = assay: Unbound dose normalized AUC in dog at 2 mg/kg, po; assay type: ADME, organism-based, Canis lupus familiaris; details: in vivo
Rhesus monkey [27] = assay: Unbound dose normalized AUC in rhesus monkey at 2 mg/kg, po; assay type: ADME, organism-based, Macaca mulatta; details: in vivo
[28] = Oral bioavailability in dog at 2 mg/kg; assay type: ADME, organism-based, Canis lupus familiaris; details: in vivo
[29] = Oral bioavailability in rhesus monkey at 2 mg/kg; assay type: ADME, organism-based, Macaca mulatta; details: in vivo
[30] = Unbound fraction in dog at 0.5 mg/kg, iv or 2 mg/kg, po; assay type: ADME, organism-based, Canis lupus familiaris; details: in vivo
[31] = Unbound fraction in rhesus monkey at 0.5 mg/kg, iv or 2 mg/kg, po; assay type: ADME, organism-based, Macaca mulatta; details: in vivo
[32] = target: T1, Beta-3 adrenergic receptor; assay: Agonist activity at human beta3 adrenergic receptor
In short: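 Human β3 receptor agonist EC50 given as the mean of at least two experiments.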
Target sequence in this assay (P13945 whole entry): as the sequence (P13945 whole entry, looked up) above

[33] = target: Voltage-gated inwardly rectifying potassium channel KCNH2 (Homo sapiens, UniProt Q12809); assay: Inhibition of human ERG
[34] = Stability in dog liver microsomes assessed as parent compound remaining after 45 mins; assay type: ADME, Canis lupus familiaris, microsome; details: read-out: Stability
[35] = Stability in rat liver microsomes assessed as parent compound remaining after 45 mins; assay type: ADME, microsome; details: read-out: Stability
[36] = Stability in human liver microsomes assessed as parent compound remaining after 45 mins; assay type: ADME, microsome; details: read-out: Stability
[37] = Stability in rhesus monkey liver microsomes assessed as parent compound remaining after 45 mins; assay type: ADME, Macaca mulatta, microsome; details: read-out: Stability
[38] = Stability in human hepatocytes assessed as parent compound remaining up to 60 mins; assay type: ADME, cell-based, Hepatocyte; details: read-out: Stability
[39] = Stability in dog hepatocytes assessed as parent compound remaining up to 60 mins; assay type: ADME, cell-based, Canis lupus familiaris, Hepatocyte; details: read-out: Stability
[40] = Stability in rat hepatocytes assessed as parent compound remaining up to 60 mins; assay type: ADME, cell-based, Hepatocyte; details: read-out: Stability
[41] = Stability in rhesus monkey hepatocytes assessed as parent compound remaining up to 60 mins; assay type: ADME, cell-based, Macaca mulatta, Hepatocyte; details: read-out: Stability
Rattus norvegicus [42] = assay: In vivo agonist activity at beta3-AR in po dosed rat; assay type: functional, organism-based
Rattus norvegicus [43] = assay: Effect on nor-epinephrine level in rat brain at 10 mg/kg, po by microdialysis method; assay type: ADME, organism-based; details: in vivo
Rattus norvegicus [44] = assay: Induction of nor-epinephrine efflux in medial prefrontal cortex of rat at 100 mg/kg, po measured 1 hr post dose by microdialysis method relative to control; assay type: ADME, organism-based; details: in vivo

Chain of Sodium-dependent noradrenaline transporter (P23975 whole entry): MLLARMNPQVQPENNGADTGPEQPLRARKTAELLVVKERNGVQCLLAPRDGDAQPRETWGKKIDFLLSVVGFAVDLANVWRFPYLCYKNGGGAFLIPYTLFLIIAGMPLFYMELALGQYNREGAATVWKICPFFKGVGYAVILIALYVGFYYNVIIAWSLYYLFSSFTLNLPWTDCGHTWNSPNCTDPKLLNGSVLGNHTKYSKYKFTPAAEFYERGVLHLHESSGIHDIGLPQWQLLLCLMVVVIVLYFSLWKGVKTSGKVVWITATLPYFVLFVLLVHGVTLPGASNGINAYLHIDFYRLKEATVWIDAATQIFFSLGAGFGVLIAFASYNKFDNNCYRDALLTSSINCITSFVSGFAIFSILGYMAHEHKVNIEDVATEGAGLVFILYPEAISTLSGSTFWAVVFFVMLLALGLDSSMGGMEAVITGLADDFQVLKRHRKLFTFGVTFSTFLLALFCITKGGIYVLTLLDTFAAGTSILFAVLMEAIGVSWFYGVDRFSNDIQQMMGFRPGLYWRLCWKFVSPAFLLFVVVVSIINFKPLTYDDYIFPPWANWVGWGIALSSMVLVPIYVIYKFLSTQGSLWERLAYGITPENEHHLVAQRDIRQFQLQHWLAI
Chain of Beta-2 adrenergic receptor (P07550 whole entry): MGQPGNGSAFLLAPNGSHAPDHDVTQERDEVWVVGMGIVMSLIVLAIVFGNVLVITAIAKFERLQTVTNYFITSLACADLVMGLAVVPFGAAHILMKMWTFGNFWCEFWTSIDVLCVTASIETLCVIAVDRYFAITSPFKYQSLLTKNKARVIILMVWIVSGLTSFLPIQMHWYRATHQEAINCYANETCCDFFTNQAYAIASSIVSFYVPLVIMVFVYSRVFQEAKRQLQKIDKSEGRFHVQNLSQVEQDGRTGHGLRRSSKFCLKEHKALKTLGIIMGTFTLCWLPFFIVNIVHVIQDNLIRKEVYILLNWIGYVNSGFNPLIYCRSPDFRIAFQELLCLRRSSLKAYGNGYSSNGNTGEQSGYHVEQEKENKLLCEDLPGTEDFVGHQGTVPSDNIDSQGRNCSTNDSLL
Chain of Sodium channel protein type 5 subunit alpha (Q14524 whole entry): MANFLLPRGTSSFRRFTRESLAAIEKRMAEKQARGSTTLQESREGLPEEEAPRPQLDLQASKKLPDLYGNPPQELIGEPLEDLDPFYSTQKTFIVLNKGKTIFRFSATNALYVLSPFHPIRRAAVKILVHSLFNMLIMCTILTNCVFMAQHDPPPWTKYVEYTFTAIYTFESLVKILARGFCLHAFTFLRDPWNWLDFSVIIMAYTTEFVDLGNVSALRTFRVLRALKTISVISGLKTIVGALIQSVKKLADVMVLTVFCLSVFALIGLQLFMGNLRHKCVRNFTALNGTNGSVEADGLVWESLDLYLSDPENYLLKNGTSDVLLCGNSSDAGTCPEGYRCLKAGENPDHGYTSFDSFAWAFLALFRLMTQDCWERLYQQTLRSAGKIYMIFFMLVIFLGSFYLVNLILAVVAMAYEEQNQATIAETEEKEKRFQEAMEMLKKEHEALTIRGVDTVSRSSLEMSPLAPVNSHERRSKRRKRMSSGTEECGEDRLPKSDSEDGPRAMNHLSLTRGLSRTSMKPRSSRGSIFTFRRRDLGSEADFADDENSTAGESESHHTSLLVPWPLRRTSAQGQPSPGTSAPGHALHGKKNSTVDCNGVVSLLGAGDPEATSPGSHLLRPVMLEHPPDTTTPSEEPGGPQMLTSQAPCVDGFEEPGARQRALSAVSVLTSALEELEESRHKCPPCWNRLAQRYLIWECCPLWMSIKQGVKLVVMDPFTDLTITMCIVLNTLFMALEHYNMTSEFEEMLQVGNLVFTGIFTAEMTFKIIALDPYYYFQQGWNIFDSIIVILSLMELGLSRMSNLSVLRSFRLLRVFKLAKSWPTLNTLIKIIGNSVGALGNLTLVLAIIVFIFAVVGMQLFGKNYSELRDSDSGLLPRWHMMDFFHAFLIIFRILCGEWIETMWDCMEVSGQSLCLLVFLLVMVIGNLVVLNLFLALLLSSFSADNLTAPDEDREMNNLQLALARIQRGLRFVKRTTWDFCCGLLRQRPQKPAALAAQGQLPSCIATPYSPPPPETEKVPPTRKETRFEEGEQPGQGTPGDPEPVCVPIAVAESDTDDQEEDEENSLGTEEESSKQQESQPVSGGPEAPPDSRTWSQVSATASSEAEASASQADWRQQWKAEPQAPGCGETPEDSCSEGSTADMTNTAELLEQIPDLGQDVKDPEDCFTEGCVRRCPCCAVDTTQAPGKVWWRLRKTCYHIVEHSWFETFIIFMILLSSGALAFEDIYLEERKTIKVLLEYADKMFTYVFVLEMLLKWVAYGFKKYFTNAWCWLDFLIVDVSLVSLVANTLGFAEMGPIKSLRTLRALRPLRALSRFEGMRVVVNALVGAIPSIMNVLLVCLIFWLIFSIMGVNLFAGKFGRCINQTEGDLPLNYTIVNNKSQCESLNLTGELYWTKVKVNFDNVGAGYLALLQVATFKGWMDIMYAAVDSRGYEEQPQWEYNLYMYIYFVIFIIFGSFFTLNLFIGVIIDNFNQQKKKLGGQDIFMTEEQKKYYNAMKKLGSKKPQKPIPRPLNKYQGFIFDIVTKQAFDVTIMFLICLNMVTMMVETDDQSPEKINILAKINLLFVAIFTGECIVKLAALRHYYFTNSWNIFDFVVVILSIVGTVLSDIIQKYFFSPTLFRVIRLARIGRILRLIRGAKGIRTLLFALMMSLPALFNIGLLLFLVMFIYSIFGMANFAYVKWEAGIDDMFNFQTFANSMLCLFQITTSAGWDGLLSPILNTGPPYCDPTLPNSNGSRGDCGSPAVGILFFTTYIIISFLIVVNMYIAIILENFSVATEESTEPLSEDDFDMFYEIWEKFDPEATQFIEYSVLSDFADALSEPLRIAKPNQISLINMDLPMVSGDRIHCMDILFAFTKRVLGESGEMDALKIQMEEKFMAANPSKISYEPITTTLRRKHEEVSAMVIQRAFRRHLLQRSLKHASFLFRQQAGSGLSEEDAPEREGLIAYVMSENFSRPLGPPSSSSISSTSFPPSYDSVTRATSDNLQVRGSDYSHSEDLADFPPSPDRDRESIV
Chain of Sodium-dependent serotonin transporter (P31645 whole entry): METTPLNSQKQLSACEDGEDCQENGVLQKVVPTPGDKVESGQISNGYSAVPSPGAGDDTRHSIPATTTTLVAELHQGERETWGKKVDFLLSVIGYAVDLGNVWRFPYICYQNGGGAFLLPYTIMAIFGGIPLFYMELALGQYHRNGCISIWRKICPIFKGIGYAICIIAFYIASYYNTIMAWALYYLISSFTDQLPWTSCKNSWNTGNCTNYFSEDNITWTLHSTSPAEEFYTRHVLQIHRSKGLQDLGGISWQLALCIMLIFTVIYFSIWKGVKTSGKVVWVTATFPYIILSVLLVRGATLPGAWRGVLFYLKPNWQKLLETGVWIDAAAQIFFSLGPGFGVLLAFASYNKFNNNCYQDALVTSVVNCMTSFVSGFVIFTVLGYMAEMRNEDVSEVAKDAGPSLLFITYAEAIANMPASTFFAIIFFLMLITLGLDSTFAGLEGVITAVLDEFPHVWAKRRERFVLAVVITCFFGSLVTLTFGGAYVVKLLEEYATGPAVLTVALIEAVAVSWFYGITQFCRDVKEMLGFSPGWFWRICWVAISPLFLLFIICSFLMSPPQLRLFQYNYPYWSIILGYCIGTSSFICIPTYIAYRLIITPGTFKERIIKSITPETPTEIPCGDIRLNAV
Chain of Beta-1 adrenergic receptor (P08588 whole entry): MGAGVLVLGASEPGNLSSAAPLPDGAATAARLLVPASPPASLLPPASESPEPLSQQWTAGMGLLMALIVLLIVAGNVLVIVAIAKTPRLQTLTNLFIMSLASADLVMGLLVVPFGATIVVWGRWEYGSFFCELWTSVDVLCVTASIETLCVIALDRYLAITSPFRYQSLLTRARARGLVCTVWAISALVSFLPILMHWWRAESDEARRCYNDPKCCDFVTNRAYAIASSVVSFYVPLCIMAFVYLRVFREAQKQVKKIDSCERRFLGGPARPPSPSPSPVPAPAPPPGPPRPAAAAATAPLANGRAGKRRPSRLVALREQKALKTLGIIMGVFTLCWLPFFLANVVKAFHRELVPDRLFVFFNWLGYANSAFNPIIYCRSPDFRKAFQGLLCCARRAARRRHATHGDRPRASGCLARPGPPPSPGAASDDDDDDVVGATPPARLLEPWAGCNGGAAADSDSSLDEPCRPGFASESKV

## O=C(c1ccc(C[C@@H]2CC[C@H]([C@H](O)c3ccccc3)N2)cc1)N1CCN(Cc2ccccn2)CC1
[1]
  Emax: 87 to 88%
[2]
  IC50: > 20 µM
[3]
  IC50: > 20 µM
[4]
  IC50: > 30 µM
[5]
  IC50: > 10 µM
[6]
  AC50: 54 µM
[7]
  EC50: 339 nM
[8]
  Vd: 19 L/kg
[9]
  clearance: 71 mL/min/kg
Rattus norvegicus [10]
  CL free: 148 mL/min/kg
[11]
  half-life: 156 min
Rattus norvegicus [12]
  AUC/dose: 0.35 µM·h/mg/kg
Rattus norvegicus [13]
  fAUC/dose: 0.17 µM·h/mg/kg
[14]
  bioavailability: 71%
[15]
  fraction unbound: 0.48
[16]
  clearance: 7.9 mL/min/kg
[17]
  clearance: 18 mL/min/kg
Canis familiaris [18]
  CL free: 17 mL/min/kg
Rhesus monkey [19]
  CL free: 43 mL/min/kg
[20]
  Vd: 6.4 L/kg
[21]
  Vd: 11 L/kg
[22]
  half-life: 720 min
[23]
  half-life: 348 min
Canis familiaris [24]
  AUC/dose: 1.3 µM·h/mg/kg
Rhesus monkey [25]
  AUC/dose: 0.34 µM·h/mg/kg
Canis familiaris [26]
  fAUC/dose: 0.62 µM·h/mg/kg
Rhesus monkey [27]
  fAUC/dose: 0.14 µM·h/mg/kg
[28]
  bioavailability: 27%
[29]
  bioavailability: 16%
[30]
  fraction unbound: 0.48
[31]
  fraction unbound: 0.42

## O=C(c1ccc(C[C@@H]2CC[C@H]([C@H](O)c3ccccc3)N2)cc1)N1CCN(Cc2nnn(CC(F)(F)F)n2)CC1
[32]
  EC50: 1.9 nM
[1]
  Emax: 98%
[2]
  IC50: > 20 µM
[3]
  IC50: > 20 µM
[33]
  IC50: 29.9 µM
[4]
  IC50: > 30 µM
[5]
  IC50: > 10 µM
[6]
  AC50: 72 µM
[7]
  EC50: 627 nM
[8]
  Vd: 17 L/kg
[9]
  clearance: 98 mL/min/kg
Rattus norvegicus [10]
  CL free: 151 mL/min/kg
[11]
  half-life: 168 min
Rattus norvegicus [12]
  AUC/dose: 0.14 µM·h/mg/kg
Rattus norvegicus [13]
  fAUC/dose: 0.09 µM·h/mg/kg
[14]
  bioavailability: 46%
[15]
  fraction unbound: 0.65
[16]
  clearance: 22 mL/min/kg
[17]
  clearance: 19 mL/min/kg
Canis familiaris [18]
  CL free: 35 mL/min/kg
Rhesus monkey [19]
  CL free: 43 mL/min/kg
[20]
  Vd: 11 L/kg
[21]
  Vd: 5.8 L/kg
[22]
  half-life: 414 min
[23]
  half-life: 390 min
Canis familiaris [24]
  AUC/dose: 1.9 µM·h/mg/kg
Rhesus monkey [25]
  AUC/dose: 0.09 µM·h/mg/kg
Canis familiaris [26]
  fAUC/dose: 1.2 µM·h/mg/kg
Rhesus monkey [27]
  fAUC/dose: 0.04 µM·h/mg/kg
[28]
  bioavailability: 100%
[29]
  bioavailability: 5.4%
[30]
  fraction unbound: 0.63
[31]
  fraction unbound: 0.44
[34]
  remaining at 0.75 h: 85%
[35]
  remaining at 0.75 h: 71%
[36]
  remaining at 0.75 h: 42%
[37]
  remaining at 0.75 h: 19%
[38]
  remaining at 1 h: 92%
[39]
  remaining at 1 h: 100%
[40]
  remaining at 1 h: 73%
[41]
  remaining at 1 h: 50%
Rattus norvegicus [42]
  EC50: 4.5 µM
Rattus norvegicus [43]
  Activity: Non-Toxic
Rattus norvegicus [44]
  fold change (FC): 2

## O=C(c1ccc(C[C@@H]2CC[C@H]([C@H](O)c3ccccc3)N2)cc1)N1CCN(Cc2ncn(CC(F)F)n2)CC1
[32]
  EC50: 2.9 nM
[1]
  Emax: 108%
[2]
  IC50: > 20 µM
[3]
  IC50: > 20 µM
[4]
  IC50: > 30 µM
[5]
  IC50: > 10 µM
[7]
  EC50: 26 nM
[8]
  Vd: 57 L/kg
[9]
  clearance: 111 mL/min/kg
[11]
  half-life: 438 min
Rattus norvegicus [12]
  AUC/dose: 0.29 µM·h/mg/kg
[14]
  bioavailability: < 1%

## CCc1nnc([C@H]2[C@@H]3CN(C(=O)c4ccc(C[C@@H]5CC[C@H]([C@H](O)c6ccccc6)N5)cc4)C[C@@H]32)o1
Rattus norvegicus [12]
  AUC/dose: 0.21 µM·h/mg/kg
[17]
  clearance: 30 mL/min/kg
[21]
  Vd: 5.2 L/kg
Canis familiaris [24]
  AUC/dose: 0.46 µM·h/mg/kg
Rhesus monkey [25]
  AUC/dose: 0.06 µM·h/mg/kg
[29]
  bioavailability: 5%

## O=C(c1ccc(C[C@@H]2CC[C@H]([C@H](O)c3ccccc3)N2)cc1)N1CCN(Cc2nnn(CC(F)F)n2)CC1
[32]
  EC50: 1.5 nM
[1]
  Emax: 101%
[2]
  IC50: > 20 µM
[3]
  IC50: > 20 µM
[4]
  IC50: > 30 µM
[5]
  IC50: > 10 µM
[6]
  AC50: > 100 µM
[7]
  EC50: 827 nM
[8]
  Vd: 21 L/kg
[9]
  clearance: 102 mL/min/kg
Rattus norvegicus [10]
  CL free: 182 mL/min/kg
[11]
  half-life: 156 min
Rattus norvegicus [12]
  AUC/dose: 0.05 µM·h/mg/kg
Rattus norvegicus [13]
  fAUC/dose: 0.03 µM·h/mg/kg
[14]
  bioavailability: 16%
[15]
  fraction unbound: 0.56
[16]
  clearance: 22 mL/min/kg
Canis familiaris [18]
  CL free: 34 mL/min/kg
[20]
  Vd: 13 L/kg
[22]
  half-life: 510 min
Canis familiaris [24]
  AUC/dose: 0.29 µM·h/mg/kg
Canis familiaris [26]
  fAUC/dose: 0.19 µM·h/mg/kg
[28]
  bioavailability: 20%
[30]
  fraction unbound: 0.65
